STAT3 act: increases IL-6 driven STAT3 reporter signal; U3A cells, IL-6 STAT3-luciferase reporter, luminescence; 100% = signal with IL-6 EC80 alone; activation (% of control), % at 5.6 µM; actives 0.91% (n = 190,000);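 active means activation above the screen-wide mean of compound activation plus 3 SD, cut at about 130% in these data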;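 further: 0% = background luminescence of wells with medium and substrate only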
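System – human U3A cells carrying STAT3-luciferase construct · Probe or stimulus – Interleukin-6, 33 ng/mL · Schedule – compound 1 h, then IL-6 6 h at 37 °C · Signal – luminescence from STAT3-driven luciferase reporter · Evaluation – percent of IL-6-only median luminescence · Benchmarks – IL-6-only high control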
STAT3 blocker: inhibitors of IL-6 induced STAT3 signaling; U3A cells, IL-6 STAT3-luciferase reporter, luminescence; host cell line lacks STAT1; inhibition, % at 5.5 µM; actives 0.89% (n = 190,000);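 active means inhibition above the mean inhibition across all screened compounds plus 3 SD, cut at about 44% in these data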;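 further: 0% = DMSO only wells and 100% = 100 µM nifuroxazide control wells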
STAT1 inh: reduces IFN-gamma driven STAT1 reporter signal; NIH 3T3 STAT1-luciferase reporter, luminescence; inhibition, % at 5.5 µM; actives 0.35% (n = 200,000);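 active means inhibition above a set limit, the mean inhibition across all tested compounds plus 3 SD, cut at about 34% in these data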;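 further: 0% = IFN-gamma with DMSO and 100% = IFN-gamma with 300 µM nifuroxazide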
NF-kB expr up: raises NF-kB expression in human neuronal cells; actives 1.6% (n = 190,000); NF-kB reporter expression; active compounds read high; AID 1239; fold change at 12.5 µM; in the data active means fold change above about 3.3
APP 5'UTR act: APP 5'UTR luciferase reporter activation; SH-SY5Y APP 5'UTR luciferase reporter, luminescence; zero percent = DMSO vehicle wells; activation, % at 2 µM; actives 1% (n = 190,000); AID 1276;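 active means activation above a set limit, based on mean plus 3 SD of controls, cut at about 140% in these data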
STAT1 act: activators of IFN-gamma induced STAT1 signaling; NIH 3T3 STAT1-luciferase reporter, luminescence; 100% = IFN-gamma alone, no compound; actives 2.6% (n = 200,000); activation (% of control), % at 5.5 µM; AID 932;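 active means activation above the screen-wide mean activation plus 3 SD, cut at about 130% in these data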;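 further: raw ratio to IFN-gamma control signal so 100% means no change and 0% no light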
An asterisk follows results filed as active. Sampled rows, rich in hits. Any-hit rate of the full collection: about 5.1%.

SMILES	STAT3 act	STAT3 blocker	STAT1 inh	NF-kB expr up	APP 5'UTR act	STAT1 act
O=C(/C=C/c1ccnc2ccccc12)c1cccs1	78	33	-4	1	183*	103
CCCN(CCC)S(=O)(=O)c1ccc(Cl)c(OC)c1	99	10	5	1.3	-7	96
O=c1c(Cl)c(N2CCCCC2)cnn1-c1nc2ccccc2[nH]1	13	103*	71*	0.44	97	35
CCN(CC)CCNC(=O)c1cccc(NC(=O)C(=O)c2cc(Br)ccc2NC(C)=O)c1	103	-3	-6	0.94	-16	104
Cc1nc2ccccc2nc(=O)c1NNc1ccccc1	89	16	-32	1.8	24	129*
O=C(CCl)NCc1cc(-c2ccc(Cl)cc2)no1	73	38	16	1.7	3	85
O=C(NNC1=C(C(=O)C(F)(F)F)CCC1)c1ccccc1Cl	90	9	-5	0.98	6	104
COc1ccc(CNc2nc3nc(C)cc(C)n3n2)cc1	111	-10	-9	1.2	18	108
CCOC(=O)c1c(NC(=O)CSc2c[nH]c3ccccc23)sc2c1CCCC2	135*	-40	-1	3.2	-10	101
Cc1c(C(C)C)c(=O)n(-c2ccc(S(=O)(=O)N3CCOCC3)cc2)n1C	103	-1	2	1.1	-12	96
O=C(Nc1ccc(Oc2cccnc2)cc1)c1ccccc1F	84	30	-19	1.8	38	117
COc1ccc(-c2csc(N3N=C(C)C(C)C3=O)n2)cc1 (configuration not stated)	101	7	-34	2.2	41	132*
O=C(N/N=C1\CCc2ccccc21)c1ccccc1Cl	99	5	-35	2.9	102	131*
COc1cccc(C(=O)/C=C/Nc2ccc(NC(C)=O)cc2)c1	99	1	-41	1.1	60	136*
c1coc(-c2nnc(-c3ccc4c(c3)OCO4)o2)c1	82	24	-36	2.6	88	133*
CCCCOC(=O)Nc1ccc(N2CCCCC2)cc1	94	10	-44	6.1*	103	140*
CC(C)Oc1ccc(CC2CCC(=O)N(C)C2=O)cc1 (configuration not stated)	95	5	-8	1.3	9	107
COc1ccc(CCNC(=O)Cn2c(=O)oc3ccccc32)cc1OC	102	2	-5	1.2	-11	105
CN(C)CCN(Cc1cc2cc3c(cc2[nH]c1=O)OCO3)C(=S)NCC1CCCO1 (configuration not stated)	99	3	-6	1.1	-5	104
Cn1c2c(c(=O)n(C)c1=O)C(C(F)(F)F)(C(F)(F)F)N=C(c1ccc(Cl)cc1)N2	31	89*	71*	0.57	-51	36
CC(C)Sc1nc2ccccc2n1CC(=O)O	105	-1	-14	0.94	-10	111
Cn1c(CC(=O)Nc2ccccc2C(F)(F)F)c(Sc2ccccc2)c2ccccc21	97	5	5	1	5	95
CCCSc1nnc(Nc2ccccc2C)s1	93	12	-32	2.1	50	129*
O=C(O)c1cccc(NC(=S)N/N=C/c2ccccn2)c1	27	91*	79*	2.7	52	26
O=C(/C=C/c1ccccc1Cl)c1ccccc(=O)c1O	112	-9	17	26*	10	85
SMILES	STAT3 act	STAT3 blocker	STAT1 inh	NF-kB expr up	APP 5'UTR act	STAT1 act
CN1CCN(C(=S)c2ccc(-c3cccc(Cl)c3Cl)o2)CC1	114	-11	-50	2.6	124	144*
COC(=O)c1oc2ccc(OC)cc2c1N	95	10	-7	1.7	21	108
O=C(CSc1cccc[n+]1[O-])CSc1cccc[n+]1[O-]	95	10	5	4.9*	-1	93
O=C(NCCc1cccs1)C1CC(c2ccc([N+](=O)[O-])cc2)=NO1 (configuration not stated)	115	-12	-48	2.3	62	144*
Cc1ccccc1OCc1nc2c3cnn(C)c3ncn2n1	106	-5	-44	2.5	-15	141*
CCOc1ccc(N/C=C\C(=O)c2ccc3c(c2)OCO3)cc1	90	13	-34	2.3	-8	131*
Cc1ccc(OCC(=O)Nc2cccc(-c3nnc(-c4ccccc4)o3)c2)cc1	88	20	-44	2.3	97	143*
CC(C)NS(=O)(=O)c1ccc(OCC(=O)N2CCCC2)cc1	95	9	-6	0.97	13	110
O=C(Nc1ccccc1)c1ccc(CSc2ncccn2)cc1	91	12	-44	2.5	152*	139*
Cc1ccc(S(=O)(=O)NC(C)(C)CSc2ccccn2)cc1	106	-2	3	0.99	21	97
Cc1nn(Cc2ccccc2)c(Cl)c1C(=O)OCC#N	98	8	-4	1	-9	106
O=C(c1cccs1)N(C(=O)c1cccs1)c1ccc(Br)cn1	94	8	-37	4*	102	134*
CC(=O)NS(=O)(=O)c1ccc(NC(=O)CSc2ccc(C)cc2)cc1	108	-3	-6	1.1	31	104
C#CCSc1nnc(-c2ccc([N+](=O)[O-])cc2)o1	94	11	-30	2.1	4	125
CCOC(=O)c1sc(Nc2nc(OC)cc(OC)n2)nc1C	127	-24	-4	0.65	-1	102
CC(C)(C)n1ncc2c(=O)n(CC(=O)Nc3ccc(Cl)cc3)cnc21	111	-11	4	1.1	-6	96
COc1nnc(-c2ccc(N3CCCCC3)c(NC(C)=O)c2)c2ccccc12	95	12	3	0.84	-6	97
Cc1ccc(-c2nnc(-c3ccc4c(c3)OCO4)o2)cc1	91	18	-34	1.1	130	130*
COC(=O)c1cc(Cl)c(NC(=O)/C=C/c2ccc(Cl)cc2)cc1OC	97	10	-2	0.95	10	102
COc1ccc(N/C=C/C(=O)c2ccc(Cl)cc2)cc1	104	-4	-45	1	152*	140*
Cc1c(Br)ccc(NC(=O)c2ccccc2[N+](=O)[O-])c1C	97	12	2	1.1	5	98
COc1ccc(O)c(-c2cc(-c3cccc(Br)c3)n[nH]2)c1	103	-1	-2	3.4*	85	102
CCSc1nc2c(sc3ccccc32)c(=O)n1C(C)C	107	-12	-1	1.2	18	101
O=C(NCCc1ccccc1)c1cccs1	94	7	-45	3.2	77	142*
CCN(CC)C(=O)c1sc2nc(-c3ccc(OC)cc3)cn2c1C	97	9	-47	2.9	117	143*

From PubChem BioAssay
